# Reference: ChEMBL document CHEMBL4196179, “Synthesis and Pharmacological Evaluation of Noscapine-Inspired 5-Substituted Tetrahydroisoquinolines as Cytotoxic Agents” (J Med Chem, 2018)
# Activity calls are given as the source filed them. No cut-off for these calls is given here.
# Tests used:
# [1] = system: PANC-1; assay: Cell cycle arrest in human PANC1 cells assessed as increase in accumulation at G2/M phase at 10 uM after 18 hrs by Hoechst 33342 staining based FACS analysis relative to control; type: functional
# Outline: (§1)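 Cells seeded 48 h beforehand, treated 18 h with test compounds at 10 µM or vincristine at 100 nM, then trypsinised and stained with Hoechst 33342 for 60 min; FACS read at 450 nm; % G2/M increase calculated relative to 0.1% DMSO vehicle; mean ± SEM of three independent experiments.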
# [2] = system: MCF7; assay: Cell cycle arrest in human MCF7 cells assessed as increase in accumulation at G2/M phase at 10 uM after 18 hrs by Hoechst 33342 staining based FACS analysis relative to control; type: functional; outline: as §1
# [3] = system: NCI/ADR-RES; assay: Antiproliferative activity against human NCI/ADR-RES cells after 6 days by MTT assay; type: functional, cell-based; conditions: 144 h
# Outline: (§2)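 Cells seeded overnight at 1500/well, then exposed to a range of concentrations for 6 d; viability by MTT (570 nm, background-subtracted, normalised to untreated control = 100%); EC50 from sigmoidal dose-response fit by non-linear least squares; mean ± SEM of at least 8 independent observations. MCF-7 in MEMα + 10% FBS; NCI/AdrRES in DMEM + 10% FCS with periodic 3 µM doxorubicin selection.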
# [4] = Ratio of IC50 for human NCI/ADR-RES cells to IC50 for human MCF7 cells; type: functional
# Outline: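 IC50 in doxorubicin-selected P-gp-expressing NCI/AdrRES cells divided by IC50 in parental MCF-7, each from 6 d MTT viability dose-response curves fitted by non-linear regression.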
# [5] = system: MCF7; assay: Antiproliferative activity against human MCF7 cells after 6 days by MTT assay; type: functional, cell-based; conditions: MCF7, 144 h; outline: as §2
# [6] = Binding affinity to recombinant P-gp cys-less mutant (unknown origin) in proteoliposomes assessed as increase in ATP hydrolysis rate after 40 mins by colorimetric assay; design: species or system Homo sapiens
# Outline: (§3)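 P-gp expressed in High-Five insect cells via recombinant baculovirus, IMAC-purified and reconstituted into proteoliposomes; 0.1-0.5 µg incubated with 2 mM ATP and drug at 10^-9 to 10^-4 M for 40 min at 37 °C; liberated Pi measured colorimetrically; EC50 and extent of stimulation from dose-response fit against drug-free basal activity.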
# [7] = system: NCI/ADR-RES; assay: Inhibition of P-gp in human NCI/ADR-RES cells assessed as rate of calcein-AM accumulation at 1 uM by fluorescence assay; type: cell-based
# Outline: (§4)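 Cells seeded at 2 × 10^3/well and grown 2 d, washed and placed in HBSS; test compound added at 2X in HBSS with DMSO ≤1% final, then calcein-AM at 1 µM final; intracellular fluorescence followed over time, rate taken as slope from linear regression.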
# [8] = species on record: Homo sapiens; assay: Binding affinity to recombinant P-gp cys-less mutant (unknown origin) in proteoliposomes assessed as increase in ATP hydrolysis rate at 10^-9 to 10^-4 M after 40 mins by colorimetric assay relative to basal control; outline: as §3
# [9] = species on record: Homo sapiens; assay: Inhibition of P-gp in human NCI/ADR-RES cells assessed as potentiation of vinblastine-induced cytotoxicity by measuring combination index at 0.3 uM compound concentration after 6 days by MTT assay; type: cell-based
# [10] = species on record: Sus scrofa; assay: Inhibition of pig tubulin polymerization assessed as Vmax of tubulin polymerization at 10 uM after 60 mins turbidimetric analysis (reference value: 27 +/- 2 milliOD/min)
# [11] = system: MCF7; assay: Synergistic antiproliferative activity against human MCF7 cells assessed as reduction in cell viability at 0.1 uM after 6 days in presence of vinblastine by MTT assay; type: functional
# [12] = species on record: Homo sapiens; assay: Inhibition of P-gp in human NCI/ADR-RES cells assessed as potentiation of vinblastine-induced cytotoxicity by measuring combination index at 0.1 uM compound concentration after 6 days by MTT assay; type: cell-based
# [13] = system: MCF7; assay: Synergistic antiproliferative activity against human MCF7 cells assessed as reduction in cell viability at 1 uM after 6 days in presence of vinblastine by MTT assay; type: functional
# [14] = system: PANC-1; assay: Cell cycle arrest in human PANC1 cells assessed as accumulation at G2/M phase at 10 uM after 18 hrs by Hoechst 33342 staining based FACS analysis (reference value: 13.7%); type: functional
# [15] = system: MCF7; assay: Effect on calcein-AM accumulation in human wild type MCF7 cells at 1 uM by fluorescence assay; type: functional, cell-based; outline: as §4
# [16] = species on record: Homo sapiens; assay: Inhibition of P-gp in human NCI/ADR-RES cells assessed as potentiation of vinblastine-induced cytotoxicity by measuring combination index at 1 uM compound concentration after 6 days by MTT assay; type: cell-based
# [17] = system: MCF7; assay: Synergistic antiproliferative activity against human MCF7 cells assessed as reduction in cell viability at 0.3 uM after 6 days in presence of vinblastine by MTT assay; type: functional
# [18] = system: PANC-1; assay: Cell cycle arrest in human PANC1 cells assessed as accumulation at S phase at 10 uM after 18 hrs by Hoechst 33342 staining based FACS analysis (reference value: 11.1%); type: functional
# [19] = system: PANC-1; assay: Cell cycle arrest in human PANC1 cells assessed as accumulation at G1 phase at 10 uM after 18 hrs by Hoechst 33342 staining based FACS analysis (reference value: 70.7%); type: functional
# [20] = system: PANC-1; assay: Cell cycle arrest in human PANC1 cells assessed as accumulation at G2/M phase at 100 nM after 18 hrs by Hoechst 33342 staining based FACS analysis (reference value: 13.7%); type: functional
# [21] = system: MCF7; assay: Cell cycle arrest in human MCF7 cells assessed as increase in accumulation at G2/M phase at 100 nM after 18 hrs by Hoechst 33342 staining based FACS analysis relative to control; type: functional; outline: as §1
# [22] = system: PANC-1; assay: Cell cycle arrest in human PANC1 cells assessed as increase in accumulation at G2/M phase at 100 nM after 18 hrs by Hoechst 33342 staining based FACS analysis relative to control; type: functional; outline: as §1
# [23] = system: PANC-1; assay: Cell cycle arrest in human PANC1 cells assessed as accumulation at S phase at 100 nM after 18 hrs by Hoechst 33342 staining based FACS analysis (reference value: 11.1%); type: functional
# [24] = system: PANC-1; assay: Cell cycle arrest in human PANC1 cells assessed as accumulation at G1 phase at 100 nM after 18 hrs by Hoechst 33342 staining based FACS analysis (reference value: 70.7%); type: functional
# [25] = system: HeLa; assay: Cytotoxicity against human HeLa cells; type: functional, cell-based
# [26] = Terminal half life in human; type: ADME, organism-based; conditions: in vivo, read-out: beta t1/2 (converted)
# [27] = Cytotoxicity against human Renal 1983 cells; type: functional, cell-based
# [28] = Absolute oral bioavailability in human at 150 mg; type: ADME, organism-based; conditions: in vivo
# [29] = system: MCF7; assay: Cytotoxicity against human MCF7 cells; type: functional, cell-based
# [30] = species on record: Homo sapiens; assay: Ratio of nicardipine activity to test compound activity for inhibition of P-gp in human NCI/ADR-RES cells assessed as rate of calcein-AM accumulation; type: cell-based
# Outline: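 Rate of calcein accumulation in NCI/AdrRES cells (1 µM calcein-AM in HBSS, fluorescence versus time, slope by linear regression) with the P-gp modulator nicardipine, compared to the rate with test compound.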
compound,measurement,setting,value
COc1ccc(C2c3c(c(Br)c4c(c3OC)OCO4)CCN2C)cc1 (stereo not given),Activity,[1],26%
same,Activity,[2],23%
CCNC(=O)N1CCc2c(Br)c3c(c(OC)c2C1c1ccccc1)OCO3 (stereo not given),Activity,[1],-2%
same,Activity,[2],6%
COc1cc(CC2c3c(c(Br)c4c(c3OC)OCO4)CCN2C)cc(OC)c1OC (stereo not given),Activity,[1],-1%
same,Activity,[2],-8%
CC[C@]1(O)C[C@@H]2CN(CCc3c([nH]c4ccccc34)[C@@](C(=O)OC)(c3cc4c(cc3OC)N(C)[C@H]3[C@@](O)(C(=O)OC)[C@H](OC(C)=O)[C@]5(CC)C=CCN6CC[C@]43[C@@H]65)C2)C1 [VINBLASTINE],IC50,[3],0.096 µM
same,Ratio IC50,[4],267
same,IC50,[5],0.00036 µM
COc1ccc(C2c3c(c(Br)c4c(c3OC)OCO4)CCN2C)cc1OC (stereo not given),Activity,[1],8%
same,Activity,[2],20%
COC(=O)C1=C(C)NC(C)=C(C(=O)OCCN(C)Cc2ccccc2)C1c1cccc([N+](=O)[O-])c1 (stereo not given) [NICARDIPINE],EC50,[6],4.7 µM
same,Activity,[7],107 RFU/min
same,fold change (FC),[8],13.6
CCNC(=O)N1CCc2c(Br)c3c(c(OC)c2C1Cc1cccc(OC)c1OC)OCO3 (stereo not given),Activity,[1],28%
same,Activity,[2],11%
CCNC(=O)N1CCc2c(Br)c3c(c(OC)c2C1Cc1ccc(OC)cc1)OCO3 (stereo not given),IC50,[3],2.5 µM
same,CI,[9],0.57
same,EC50,[6],2.4 µM
same,Activity,[1],175%
same,Vmax (milli optical density/minute),[10],20
same,CI,[11],1.09
same,CI,[12],0.6
same,CI,[13],1.5
same,Activity,[7],78 RFU/min
same,Activity,[14],36.8%
same,Activity,[15],inactive
same,Activity,[2],208%
same,fold change (FC),[8],6.2
same,CI,[16],0.95
same,CI,[17],1.02
same,Activity,[18],7.7%
same,IC50,[5],2.7 µM
same,Activity,[19],53.5%
COc1cccc(C2c3c(c(Br)c4c(c3OC)OCO4)CCN2C)c1OC (stereo not given),Activity,[1],16%
same,Activity,[2],29%
CC[C@]1(O)C[C@H]2CN(CCc3c([nH]c4ccccc34)[C@@](C(=O)OC)(c3cc4c(cc3OC)N(C=O)[C@H]3[C@@](O)(C(=O)OC)[C@H](OC(C)=O)[C@]5(CC)C=CCN6CC[C@]43[C@@H]65)C2)C1 [VINCRISTINE],Activity,[20],64.1%
same,Activity,[21],283%
same,Activity,[22],265%
same,Activity,[23],9.7%
same,Activity,[24],21.2%
COc1ccc(CC2c3c(c(Br)c4c(c3OC)OCO4)CCN2C)cc1OC (stereo not given),Activity,[1],0%
same,Activity,[2],19%
COc1c2c(c(Br)c3c1C(c1ccccc1)N(C)CC3)OCO2 (stereo not given),Activity,[1],-7%
same,Activity,[2],18%
COc1ccc2c(c1OC)C(=O)O[C@@H]2[C@H]1c2c(cc3c(c2OC)OCO3)CCN1C [NOSCAPINE],IC50,[3],17.4 µM
same,EC50,[6],69.7 µM
same,Activity,[1],16%
same,Vmax (milli optical density/minute),[10],20
same,IC50,[25],25 µM
same,Activity,[7],26.7 RFU/min
same,Activity,[14],16.1%
same,half-life,[26],4.5 h
same,Activity,[15],inactive
same,IC50,[27],39 µM
same,Activity,[2],2%
same,fold change (FC),[8],17.6
same,bioavailability,[28],30%
same,Activity,[18],10.8%
same,IC50,[29],42 µM
same,Ratio,[30],4
same,IC50,[5],18.8 µM
same,Activity,[19],69.3%
CCNC(=O)N1CCc2c(Br)c3c(c(OC)c2C1c1ccc(OC)cc1)OCO3 (stereo not given),Activity,[1],21%
same,Activity,[2],18%
